Values joined by “and” are separate entries in the source; they are usually repeats but may differ in a detail not shown here. Equal entries are not always repeated.
Tested on: Fibroblast
Assay: Multiplex assay against human fibroblast
Type: toxicity, cell-based
In short: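 Imaging took place on a CQ1 microscope at 37°C and 5% CO2 once compound had been added to live cells stained at seeding with Hoechst33342, BioTracker Green Microtubule Cytoskeleton Dye, MitoTracker Red and Annexin V Alexa Fluor 680. CellPathfinder machine-learning gating classed cells as Hoechst high-intensity objects or normal cells, classed normal cells as having healthy, pyknosed or fragmented nuclei, and classed pyknosed cells as mitotic or apoptotic. Tubulin, mitochondrial-mass and membrane-permeability phenotypes are per cents of the healthy-nucleus cells.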

[1] = 12 h, 1 µM, compound concentration 1 uM
[2] = 12 h, 10 µM, compound concentration 10 uM
[3] = 24 h, 1 µM, compound concentration 1 uM
[4] = 24 h, 10 µM, compound concentration 10 uM
[5] = 48 h, 1 µM, compound concentration 1 uM
[6] = 48 h, 10 µM, compound concentration 10 uM

## CC(=O)NCCc1c(Cc2ccccc2)[nH]c2ccccc12 [LUZINDOLE]
[1]
  Population Apoptotic (%): 41% and 40%
  Population Fragmented Nuclei (%): 15% and 25%
  Population Healthy Nuclei (%): 65% and 39%
  Population Hoechst High Intensity Objects (%): 1% and 4%
  Population Membrane Permeable-Phenotype (%): 2% and 9%
  Population Mitochondria Different-Phenotype (%): 7% and 11%
  Population Mitotic Cells (%): 58% and 59%
  Population Normal (%): 98% and 95%
  Population Pyknosed Nuclei (%): 18% and 34%
  Population Tubulin-Different-Phenotype (%): 30% and 50%
  Total Cell Count: 129 and 134
[2]
  Population Apoptotic (%): 19% and 21%
  Population Fragmented Nuclei (%): 15% and 26%
  Population Healthy Nuclei (%): 69% and 59%
  Population Hoechst High Intensity Objects (%): 2%
  Population Mitochondria Different-Phenotype (%): 7% and 4%
  Population Mitotic Cells (%): 80% and 78%
  Population Normal (%): 97%
  Population Pyknosed Nuclei (%): 15% and 13%
  Population Tubulin-Different-Phenotype (%): 42% and 32%
  Total Cell Count: 140 and 105
[3]
  Population Apoptotic (%): 54% and 45%
  Population Fragmented Nuclei (%): 21% and 25%
  Population Healthy Nuclei (%): 61% and 47%
  Population Hoechst High Intensity Objects (%): 0% and 5%
  Population Membrane Permeable-Phenotype (%): 0% and 8%
  Population Mitochondria Different-Phenotype (%): 3% and 8%
  Population Mitotic Cells (%): 45% and 54%
  Population Normal (%): 99% and 94%
  Population Pyknosed Nuclei (%): 16% and 26%
  Total Cell Count: 134 and 137
[4]
  Population Apoptotic (%): 47% and 23%
  Population Fragmented Nuclei (%): 15% and 27%
  Population Healthy Nuclei (%): 67% and 59%
  Population Hoechst High Intensity Objects (%): 2% and 3%
  Population Membrane Permeable-Phenotype (%): 1% and 5%
  Population Mitochondria Different-Phenotype (%): 5% and 3%
  Population Mitotic Cells (%): 52% and 76%
  Population Normal (%): 97% and 96%
  Population Pyknosed Nuclei (%): 17% and 12%
  Population Tubulin-Different-Phenotype (%): 29% and 33%
  Total Cell Count: 138 and 105
[5]
  Population Apoptotic (%): 75% and 39%
  Population Fragmented Nuclei (%): 15% and 27%
  Population Healthy Nuclei (%): 72% and 55%
  Population Hoechst High Intensity Objects (%): 5% and 8%
  Population Membrane Permeable-Phenotype (%): 2% and 9%
  Population Mitochondria Different-Phenotype (%): 3% and 5%
  Population Mitotic Cells (%): 25% and 60%
  Population Normal (%): 94% and 91%
  Population Pyknosed Nuclei (%): 12% and 16%
  Population Tubulin-Different-Phenotype (%): 24% and 46%
  Total Cell Count: 134 and 149
[6]
  Population Apoptotic (%): 80% and 54%
  Population Fragmented Nuclei (%): 19% and 34%
  Population Healthy Nuclei (%): 70% and 54%
  Population Hoechst High Intensity Objects (%): 3% and 4%
  Population Membrane Permeable-Phenotype (%): 0% and 3%
  Population Mitochondria Different-Phenotype (%): 3%
  Population Mitotic Cells (%): 20% and 45%
  Population Normal (%): 96% and 95%
  Population Pyknosed Nuclei (%): 10%
  Population Tubulin-Different-Phenotype (%): 34% and 50%
  Total Cell Count: 147 and 111

## N[C@@]1(C(=O)O)CO[C@H]2[C@H](C(=O)O)[C@H]21 [LY-379268]
[1]
  Population Apoptotic (%): 22% and 44%
  Population Fragmented Nuclei (%): 17% and 33%
  Population Healthy Nuclei (%): 70% and 43%
  Population Hoechst High Intensity Objects (%): 1% and 10%
  Population Membrane Permeable-Phenotype (%): 0% and 5%
  Population Mitochondria Different-Phenotype (%): 2% and 1%
  Population Mitotic Cells (%): 77% and 55%
  Population Normal (%): 98% and 89%
  Population Pyknosed Nuclei (%): 11% and 22%
  Population Tubulin-Different-Phenotype (%): 25% and 45%
  Total Cell Count: 156 and 145
[2]
  Population Apoptotic (%): 29% and 21%
  Population Fragmented Nuclei (%): 15%
  Population Healthy Nuclei (%): 69% and 51%
  Population Hoechst High Intensity Objects (%): 3%
  Population Membrane Permeable-Phenotype (%): 0% and 4%
  Population Mitochondria Different-Phenotype (%): 3% and 1%
  Population Mitotic Cells (%): 70% and 78%
  Population Normal (%): 96%
  Population Pyknosed Nuclei (%): 14% and 33%
  Population Tubulin-Different-Phenotype (%): 19% and 47%
  Total Cell Count: 187 and 128
[3]
  Population Apoptotic (%): 36% and 47%
  Population Fragmented Nuclei (%): 16% and 40%
  Population Healthy Nuclei (%): 70% and 41%
  Population Hoechst High Intensity Objects (%): 0% and 10%
  Population Membrane Permeable-Phenotype (%): 0% and 4%
  Population Mitochondria Different-Phenotype (%): 5% and 10%
  Population Mitotic Cells (%): 63% and 52%
  Population Normal (%): 99% and 89%
  Population Pyknosed Nuclei (%): 12% and 18%
  Population Tubulin-Different-Phenotype (%): 23% and 60%
  Total Cell Count: 152 and 125
[4]
  Population Apoptotic (%): 66% and 22%
  Population Fragmented Nuclei (%): 14% and 17%
  Population Healthy Nuclei (%): 75% and 53%
  Population Hoechst High Intensity Objects (%): 5% and 6%
  Population Membrane Permeable-Phenotype (%): 0% and 2%
  Population Mitochondria Different-Phenotype (%): 3% and 0%
  Population Mitotic Cells (%): 33% and 77%
  Population Normal (%): 94% and 93%
  Population Pyknosed Nuclei (%): 10% and 28%
  Population Tubulin-Different-Phenotype (%): 19% and 44%
  Total Cell Count: 189 and 133
[5]
  Population Apoptotic (%): 76% and 50%
  Population Fragmented Nuclei (%): 22% and 33%
  Population Healthy Nuclei (%): 68% and 55%
  Population Hoechst High Intensity Objects (%): 3% and 11%
  Population Membrane Permeable-Phenotype (%): 0% and 4%
  Population Mitochondria Different-Phenotype (%): 5% and 7%
  Population Mitotic Cells (%): 23% and 50%
  Population Normal (%): 96% and 88%
  Population Pyknosed Nuclei (%): 8% and 11%
  Population Tubulin-Different-Phenotype (%): 26% and 59%
  Total Cell Count: 156 and 136
[6]
  Population Apoptotic (%): 62% and 42%
  Population Fragmented Nuclei (%): 14% and 27%
  Population Healthy Nuclei (%): 72% and 56%
  Population Hoechst High Intensity Objects (%): 1% and 7%
  Population Membrane Permeable-Phenotype (%): 0% and 10%
  Population Mitochondria Different-Phenotype (%): 0% and 5%
  Population Mitotic Cells (%): 37% and 57%
  Population Normal (%): 98% and 92%
  Population Pyknosed Nuclei (%): 13% and 16%
  Population Tubulin-Different-Phenotype (%): 19% and 47%
  Total Cell Count: 179 and 140
